Data set [1] in a line: folding enthalpy; higher = less favourable; fluorescence melt of hairpins on a sequencing array, two-state fit. To be noted: sodium 0.088 M. A digest of the protocol: (§1)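 Bootstrapped two-state fits yielded melting temperature and folding enthalpy for library hairpins. Cy3 fluorescence, with annealed Cy3 and quencher oligos, was imaged on a sequenced MiSeq flow cell in 50 mM Na-HEPES pH 8.0, 25 mM NaCl in 2.5 °C steps up to 60 °C, and normalised to pre-quench Cy3 and to control constructs. Four replicates were combined by inverse variance, and fitted temperatures were raised by 9.35 °C to match UV melts.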

Data set [2] can be described thus: melting temperature; fluorescence melt of hairpins on a sequencing array, two-state fit, raised by 9.35 °C to match UV melts. To be noted: sodium 0.088 M. A digest of the protocol:
as §1

AAAGTGAAAACTTT (((((....))))): the folding enthalpy in data set [1] was -11.1 kcal/mol. Further, the Tm in data set [2] was 33 °C.
The corresponding values for AAATCGAAAGATTT (((((....))))) are -13.6 kcal/mol and 46.6 °C.
For AACCTGAAAAGGTT (((((....))))) the same measures were -20 kcal/mol and 45.5 °C.
For AACGTGAAAACGTT (((((....))))) the same measures were -19.2 kcal/mol and 48 °C.
For AACTTGAAAAAGTT (((((....))))), in data set [1], the folding enthalpy was -14.2 kcal/mol. In data set [2], the Tm amounted to 30.4 °C.
The corresponding values for AAGACGAAAGTCTT (((((....))))) are -20.1 kcal/mol and 52.7 °C.
For AAGCGGAAACGCTT (((((....))))) the same measures were -17.5 kcal/mol and 57.3 °C.
The corresponding values for AAGGGGAAACCCTT (((((....))))) are -13.8 kcal/mol and 46 °C.
With AAGGTGAAAACCTT (((((....))))), the folding enthalpy in data set [1] is -17.5 kcal/mol. In addition, in data set [2], the Tm worked out at 43.2 °C.
The corresponding values for AAGTCGAAAGACTT (((((....))))) are -18.3 kcal/mol and 52.6 °C.
For AATACGAAAGTATT (((((....))))) the same measures were -15.3 kcal/mol and 44.8 °C.
In the case of AATGTGAAAACATT (((((....))))), the folding enthalpy in data set [1] was -15 kcal/mol. The Tm in data set [2] came out at 37.8 °C.
The corresponding values for ACAACGAAAGTTGT (((((....))))) are -21.6 kcal/mol and 53.6 °C.
The corresponding values for ACAAGGAAACTTGT (((((....))))) are -12.6 kcal/mol and 40.3 °C.
The corresponding values for ACACGGAAACGTGT (((((....))))) are -24 kcal/mol and 55.1 °C.
Regarding ACATAGAAATATGT (((((....))))), the folding enthalpy in data set [1] was -7.88 kcal/mol. For the same sequence, in data set [2], the Tm was determined as 24.6 °C.
For ACCCAGAAATGGGT (((((....))))) the same measures were -18.3 kcal/mol and 47.9 °C.
The corresponding values for ACGATGAAAATCGT (((((....))))) are -19 kcal/mol and 51 °C.
For ACTTCGAAAGAAGT (((((....))))) the same measures were -20.8 kcal/mol and 50.8 °C.
As for AGATCGAAAGATCT (((((....))))), the folding enthalpy in data set [1] is -23.2 kcal/mol. The Tm in data set [2] is 50.9 °C.
For AGCTTGAAAAAGCT (((((....))))) the same measures were -17.4 kcal/mol and 47.9 °C.
Consider AGGTAGAAATACCT (((((....))))), for which the folding enthalpy in data set [1] was -14.5 kcal/mol. Further, the Tm in data set [2] amounted to 33.5 °C.
The corresponding values for AGTACGAAAGTACT (((((....))))) are -21.4 kcal/mol and 54.1 °C.
For AGTCGGAAACGACT (((((....))))) the same measures were -20.1 kcal/mol and 54.3 °C.
The corresponding values for AGTTCGAAAGAACT (((((....))))) are -20.8 kcal/mol and 55.4 °C.
As for ATACAGAAATGTAT (((((....))))), the folding enthalpy in data set [1] was -10.4 kcal/mol. The Tm in data set [2] was 25.3 °C.
Turning to “ATCAGTGAAAAATCACTGAA ....................”, in data set [1], the folding enthalpy was -20.6 kcal/mol. In data set [2], the Tm was 31.9 °C.
For “ATCAGTGAGAAATCACTGAA ....................” the same measures were -14.1 kcal/mol and 46.2 °C.
For ATCCAGAAATGGAT (((((....))))) the same measures were -14.3 kcal/mol and 41.2 °C.
For ATCCGGAAACGGAT (((((....))))) the same measures were -20.7 kcal/mol and 52.8 °C.
ATTCCGAAAGGAAT (((((....))))): the folding enthalpy in data set [1] is -20.8 kcal/mol. Also, the Tm in data set [2] was 52.4 °C.
For CAAACAGAAATGGTTG (((.((....)).))) the same measures were -13 kcal/mol and 29.4 °C.
For CATCAGAAATGATG (((((....))))) the same measures were -18.6 kcal/mol and 41.7 °C.
For CATCTGAAAAGATG (((((....))))) the same measures were -25.1 kcal/mol and 44.5 °C.
Consider CATTTGAAAAAATG (((((....))))), for which the folding enthalpy in data set [1] is -11.1 kcal/mol. Also, in data set [2], the Tm is 32.1 °C.
For CCCCAGAAATGGGG (((((....))))) the same measures were -16 kcal/mol and 52.2 °C.
For CCGAAGAAATTCGG (((((....))))) the same measures were -19.2 kcal/mol and 46.9 °C.
The corresponding values for CCGGAGAAATCCGG (((((....))))) are -21.4 kcal/mol and 56.5 °C.
On to CCGTGGAAACACGG (((((....))))), for which the folding enthalpy in data set [1] is -29.2 kcal/mol. Besides, in data set [2], the Tm stood at 59.1 °C.
For the sequence CGAAAGAAATTTCG (((((....))))), the folding enthalpy in data set [1] is -13.6 kcal/mol. For the same sequence, the Tm in data set [2] was determined as 38.5 °C.
The corresponding values for CGAACACGGAAACGTTCG (((..(((....)))))) are -32.4 kcal/mol and 42.7 °C.
For CGAACCGGAAACGGCTCG (((.(((....))).))) the same measures were -35.5 kcal/mol and 49.9 °C.
For CGAACCGGAAACGGGTCG (((.(((....))).))) the same measures were -33.9 kcal/mol and 58.3 °C.
CGAACGGAAACGTGCTCG ((((((....)))..))): the folding enthalpy in data set [1] was -15.1 kcal/mol. Besides, the Tm in data set [2] worked out at 28.5 °C.
For CGAACGGAAACGTGTCG ((((((....))).))) the same measures were -23.1 kcal/mol and 38.5 °C.
For CGAAGGAAACTTCG (((((....))))) the same measures were -21.5 kcal/mol and 48.6 °C.
The corresponding values for CGAAGGCGGAAACGCTCG (((..(((....)))))) are -20.8 kcal/mol and 37.5 °C.
Regarding CGAATCGGAAACGAATCG (((.(((....))).))), the folding enthalpy in data set [1] was -37.4 kcal/mol. Moreover, the Tm in data set [2] is 44.7 °C.
For CGAATCGGAAACGATCG (((.(((....)))))) the same measures were -32.4 kcal/mol and 45.6 °C.
For CGACACGGAAACGTATCG (((.(((....))).))) the same measures were -28.1 kcal/mol and 42.3 °C.
Turning to CGACACGGAAACGTTTCG (((.(((....))).))), the folding enthalpy in data set [1] is -33.7 kcal/mol. In addition, in data set [2], the Tm is 44.8 °C.
The corresponding values for CGACCCGGAAACGGATCG (((.(((....))).))) are -33.4 kcal/mol and 48.8 °C.
Consider CGACCCGGAAACGGCTCG (((.(((....))).))), for which the folding enthalpy in data set [1] is -23.7 kcal/mol. The Tm in data set [2] was 40.1 °C.
For CGACCGGAAACGGAATCG ((((((....)))..))) the same measures were -14.3 kcal/mol and 35.7 °C.
CGACCGGAAACGGACTCG ((((((....)))..))): in data set [1], the folding enthalpy is -12.9 kcal/mol. In addition, the Tm in data set [2] was 30.7 °C.
Consider CGACCGGAAACGGGATCG ((((((....)))..))), for which the folding enthalpy in data set [1] is -15.7 kcal/mol. Besides, in data set [2], the Tm came out at 38.8 °C.
The corresponding values for CGACCGGAAACGGGTTCG ((((((....)))..))) are -21.4 kcal/mol and 38.9 °C.
The corresponding values for CGACCGGAAACGGTATCG ((((((....)))..))) are -13.6 kcal/mol and 33.6 °C.
The corresponding values for CGACTCCGGAAACGGTCG (((..(((....)))))) are -24.1 kcal/mol and 38.4 °C.
Turning to CGAGAACGGAAACGTTCG (((..(((....)))))), the folding enthalpy in data set [1] is -25.3 kcal/mol. Moreover, the Tm in data set [2] stood at 52.9 °C.
With CGAGCACGGAAACGTTCG (((..(((....)))))), the folding enthalpy in data set [1] was -13.5 kcal/mol. Also, the Tm in data set [2] was found to be 36.7 °C.
The corresponding values for CGAGCGGAAACGCTTCG ((((((....))).))) are -15 kcal/mol and 50.6 °C.
The corresponding values for CGAGGCGGAAACGCTTCG (((.(((....))).))) are -35.3 kcal/mol and 55.3 °C.
For the sequence CGATACCGGAAACGGTCG (((..(((....)))))), the folding enthalpy in data set [1] is -12.3 kcal/mol. Also, the Tm in data set [2] was 35.1 °C.
The corresponding values for CGATACGGAAACGTTCG (((.(((....)))))) are -28.6 kcal/mol and 42.3 °C.
The corresponding values for CGATCCGGAAACGGTCG (((.(((....)))))) are -29.1 kcal/mol and 50.5 °C.
Regarding CGATCGGAAACGACGTCG ((((((....)))..))), the folding enthalpy in data set [1] was -18.6 kcal/mol. In addition, the Tm in data set [2] worked out at 40.8 °C.
The corresponding values for CGATCGGAAACGAGGTCG ((((((....)))..))) are -13.5 kcal/mol and 31 °C.
For CGATCGGAAACGAGTCG ((((((....))).))) the same measures were -24.7 kcal/mol and 39.9 °C.
With CGATCGGAAACGAGTTCG ((((((....)))..))), the folding enthalpy in data set [1] is -20.5 kcal/mol. In data set [2], the Tm turned out to be 34.3 °C.
For CGATGCGGAAACGCCTCG (((.(((....))).))) the same measures were -40.4 kcal/mol and 48.1 °C.
In the case of CGATGCGGAAACGCTTCG (((.(((....))).))), in data set [1], the folding enthalpy was -41.7 kcal/mol. The Tm in data set [2] amounted to 53 °C.
For CGATGGCGGAAACGCTCG (((..(((....)))))) the same measures were -15.8 kcal/mol and 38.5 °C.
CGATTCGGAAACGATCG (((.(((....)))))): the folding enthalpy in data set [1] was -32.8 kcal/mol. In data set [2], the Tm worked out at 44 °C.
For CGCAACGGAAACGTGGCG (((.(((....))).))) the same measures were -46.5 kcal/mol and 57.7 °C.
For CGCAAGAAATTGCG (((((....))))) the same measures were -29.6 kcal/mol and 53.3 °C.

(Values after the array DNA melting data of Ke et al. (doi:10.1101/2024.01.08.574731).)
